From PubChem BioAssay
DENV2 CPE rescue = inhibitors of DENV2 cytopathic effect, primary screen, cell-based, plate reader, single concentration; DENV2-infected cells, cytopathic effect rescue; 1.7% of 350,000 active; CPE inhibition, % at 9.99 µM; in the data active = CPE inhibition above about 20%, passing the limit was not always enough; inconclusive = no clear call, values can overlap the other calls; tested in BHK-21 cells
E-selectin induc = E-selectin induction in HUVECs, primary screen, imaging, HUVEC, immunofluorescence imaging, single point; P16581; normalized: neutral wells 0, TNF-alpha wells 100; activation, % at 7.58 µM; 0.37% of 260,000 active;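 active = mean E-selectin-positive cell signal at least 10% of the positive control, reached in at least 60% of replicates, without over 20% cell loss; inconclusive = no rule given, readout overlaps actives, possibly toxicity-flagged; inactive = the rest, including those meeting only one limit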
Target sequence (P16581 whole entry, looked up): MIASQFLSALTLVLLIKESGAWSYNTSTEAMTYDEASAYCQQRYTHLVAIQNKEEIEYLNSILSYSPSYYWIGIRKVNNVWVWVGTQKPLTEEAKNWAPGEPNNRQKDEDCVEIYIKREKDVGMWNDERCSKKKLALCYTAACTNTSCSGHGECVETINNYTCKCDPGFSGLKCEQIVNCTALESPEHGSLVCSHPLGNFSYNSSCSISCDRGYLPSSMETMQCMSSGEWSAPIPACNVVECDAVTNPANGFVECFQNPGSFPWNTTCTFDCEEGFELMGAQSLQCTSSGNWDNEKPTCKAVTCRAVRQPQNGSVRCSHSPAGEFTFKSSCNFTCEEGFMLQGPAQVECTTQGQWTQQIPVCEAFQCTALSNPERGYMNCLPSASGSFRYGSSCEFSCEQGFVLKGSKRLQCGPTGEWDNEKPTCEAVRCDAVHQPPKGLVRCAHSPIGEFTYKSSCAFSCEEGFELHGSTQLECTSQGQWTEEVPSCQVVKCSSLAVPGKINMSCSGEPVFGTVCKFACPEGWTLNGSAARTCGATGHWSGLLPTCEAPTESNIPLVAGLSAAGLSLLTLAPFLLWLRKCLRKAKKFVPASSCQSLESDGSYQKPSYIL
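material = human umbilical vein endothelial cells (HUVEC), E-selectin induction | quantity = 3,000 cells/well | medium = EGM-2 growth medium on 0.1% gelatin-coated wells | technique = immunofluorescence imaging | read-out basis = % PE-positive cells | control set = TNF-alpha positive control, DMSO neutral control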
PglD inh = C. jejuni PglD acetyltransferase inhibitors, primary screen, biochemical, DTNB colorimetric, single point; purified PglD enzyme, DTNB colorimetric CoA detection; UDP-N-acetylbacillosamine N-acetyltransferase PglD (Campylobacter jejuni); 0.098% of 360,000 active; AID 602405, 2012; inhibition, % at 12.5 µM; in the data active = inhibition above about 16%, passing the limit was not always enough; inconclusive = no clear call, values can overlap the other calls
ERAP1 HTS inh = human ERAP1 aminopeptidase inhibitors, primary screen, biochemical, single point, plate reader. Endoplasmic reticulum aminopeptidase 1 (Homo sapiens), Q9NZ08. recombinant ERAP1, Leu-AMC fluorescence, 60 min. inhibition, % at 10.7 µM. 0.15% of 340,000 active;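 active = mean replicate inhibition of at least 30%, or all replicates individually reaching that 30% level; inactive = mean below 30% and not every replicate reaching it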
SIRT5 block = SIRT5 desuccinylase inhibitors, primary screen, biochemical, fluorescence imaging, single point, set 5. inhibition, % at 15 µM. NAD-dependent protein deacylase sirtuin-5, mitochondrial (Homo sapiens), Q9NXA8. 1.1% of 330,000 active. Purified SirT5, succinyl-peptide AMC, trypsin-coupled fluorescence; in the data active = inhibition above about 15%; inconclusive = no clear call, values can overlap the other calls
Each line names hits and unclear results; the compound was inactive in the other large screens; ! = a repeat was not active. In the library only some 2.5% were active in any assay of this set; here they are far more common.

c1ccc(-c2nnc(-c3ccco3)o2)cc1	none (no result: DENV2 CPE rescue, E-selectin induc, ERAP1 HTS inh, SIRT5 block)
CCS(=O)(=O)Nc1ccc2c(c1)C(=O)N(C)[C@@H]1CC[C@@H](CC(=O)N3CCOCC3)O[C@H]1CO2	none
COc1ccccc1N1CCN(C(c2ccc(C)cc2)c2nnnn2C(C)C)CC1 (stereo not drawn)	none (no result: DENV2 CPE rescue, E-selectin induc, ERAP1 HTS inh, SIRT5 block)
CC(=O)c1cccc(NC(=S)N2CCN(S(=O)(=O)c3ccccc3)CC2)c1	DENV2 CPE rescue 69
COC(=O)[C@@]12CCCN1[C@H](c1ccc(SC3CCCCC3)cc1)[C@H]1C(=O)N(C)C(=O)[C@H]12	DENV2 CPE rescue 27.9 (no result: SIRT5 block)
COCCN(C[C@H]1[C@H](c2ccccc2)[C@@H](CO)N1C(C)=O)C(=O)c1ccncc1	DENV2 CPE rescue 26.3
Cc1noc(C)c1S(=O)(=O)Nc1ccc2c(c1)C(=O)N([C@@H](C)CO)C[C@H](C)[C@@H](CN(C)Cc1ccncc1)OCCCC[C@@H](C)O2	DENV2 CPE rescue 22
CSc1ccc(Cn2c(C)c(C(=O)NCc3ccc4c(c3)OCCO4)sc2=O)cc1	DENV2 CPE rescue inconclusive (no result: E-selectin induc, ERAP1 HTS inh, SIRT5 block)
C[C@@H]1CCCCO[C@H](CN(C)C(=O)Cc2ccccc2)[C@H](C)CN([C@H](C)CO)C(=O)c2cc(NS(=O)(=O)c3ccc(Cl)cc3)ccc2O1	none
O=C(CCCn1c(=S)[nH]c2ccsc2c1=O)NCCc1ccccc1	none
CCN(c1ccccc1)c1cc(C)nc2ncnn12	none
COc1ccc(C(CNS(=O)(=O)c2ccc(NC(C)=O)c(OC)c2)N2CCCC2)cc1 (stereo not drawn)	DENV2 CPE rescue 35.8
CCc1ccccc1NC(=O)Cn1cccc1C1=NC(c2ccccc2)CO1 (stereo not drawn)	none (no result: DENV2 CPE rescue, E-selectin induc, ERAP1 HTS inh, SIRT5 block)
N#Cc1c(NC(=O)c2cccc(S(=O)(=O)Nc3ccc(C(=O)O)cc3)c2)sc2c1CCCC2	ERAP1 HTS inh 43 (no result: PglD inh)
O=C(CCNC(=O)c1ccc(Br)cc1)OCc1ccccc1Cl	none (no result: E-selectin induc)
COC(=O)N/N=C/c1cn(Cc2ccc(Cl)cc2Cl)c2ccccc12	DENV2 CPE rescue inconclusive, SIRT5 block 20 (no result: E-selectin induc)
C[C@@H]1CN([C@@H](C)CO)C(=O)Cc2cc(NS(=O)(=O)c3cn(C)cn3)ccc2O[C@H]1CN(C)Cc1ccc2c(c1)OCO2	none (no result: ERAP1 HTS inh, SIRT5 block)
C[C@H](CO)N1C[C@H](C)[C@H](CN(C)Cc2ccc(-c3ccccc3)cc2)Oc2ccc(NC(=O)Nc3ccc4c(c3)OCO4)cc2C1=O	DENV2 CPE rescue 24
Cc1noc(C)c1NC(=O)N[C@H]1CC[C@@H](CC(=O)NCCCN(C)C)O[C@H]1CO	SIRT5 block 16
CC(C)(C)c1n[nH]c2c1CCCC2	SIRT5 block 42 (no result: PglD inh)
Cc1nc2cc(C(=O)O)ccc2n1-c1ccccc1	none
CCN(CC(=O)Nc1c(F)cccc1F)C(=O)c1ccc2c(c1)NC(=O)C(C)S2 (stereo not drawn)	SIRT5 block 27.4 (no result: E-selectin induc)
COc1ccc(CC(=O)OCC(=O)c2ccc(OC)c(OC)c2)cc1	DENV2 CPE rescue 30
CN(c1ccc(OCC(=O)N2CCCC2)cc1)S(=O)(=O)c1ccc(Cl)cc1	none
COc1cccc(NC(=O)C2C3C=CC4(O3)C2C(=O)N(CCCN2CCC(C)CC2)C4C(=O)NC2CCCCC2)c1 (stereo not drawn)	none
CC(C)c1ccccc1NC(=O)c1cnccn1	SIRT5 block 20 (no result: DENV2 CPE rescue, E-selectin induc)
Cc1ccc(NC(=O)CCNC(=O)Cn2ccc3ccccc3c2=O)cc1F	none (no result: E-selectin induc)
COCCNC(=O)c1cc2c(c(-c3cccc(-c4cccc(OC)c4)c3)n1)[C@@H](CCO)N(S(=O)C(C)(C)C)C2 (stereo partly drawn)	none
C[C@@H]1CN([C@@H](C)CO)C(=O)c2cc(NC(=O)Nc3ccc(C(F)(F)F)cc3)ccc2O[C@@H]1CN(C)Cc1ccc(C(F)(F)F)cc1	none
O=C(NCCCn1ccnc1)c1ccc2nccnc2c1	none
COc1ccc(NC(=O)[C@H](C)NC(N)=O)cc1S(=O)(=O)Nc1cc(C)ccc1Br	SIRT5 block 15.6
CCOc1ccccc1N1CC(C(=O)Nc2ccccc2CC)CC1=O (stereo not drawn)	none (no result: E-selectin induc)
O=C(c1ccncc1)N1CC2(C1)[C@H](c1ccccc1)[C@@H](CO)N2CC1CCOCC1	DENV2 CPE rescue 73 (no result: PglD inh)
O=C(Nc1ccc(F)cc1)Nc1ccc(Cl)cn1	none (no result: DENV2 CPE rescue, E-selectin induc, ERAP1 HTS inh, SIRT5 block)
C[C@@H]1CN([C@@H](C)CO)C(=O)Cc2cc(NC(=O)Nc3cccc4ccccc34)ccc2O[C@@H]1CN(C)S(C)(=O)=O	DENV2 CPE rescue 65.7!
CN(C)C(=O)c1cccc(-c2ccc([C@@H]3[C@@H](CO)N4C(=O)CN(C(=O)C5CCCCC5)C[C@H]34)cc2)c1	DENV2 CPE rescue 39 (no result: PglD inh)
CC1(C)Cc2ccccc2C(/C(C#N)=N/O)=N1	none (no result: E-selectin induc)
CCCN1[C@H](C(=O)OC)[C@@H](CO)[C@@H]2Cn3c(ccc(C4=CCCC4)c3=O)[C@@H]21	DENV2 CPE rescue 84
CC(C)C(=O)N1CCN(c2ccccc2NC(=O)c2cccc(Cl)c2)CC1	none (no result: DENV2 CPE rescue, E-selectin induc, ERAP1 HTS inh, SIRT5 block)
CCOC(=O)c1cc(-c2cc(OC)c(OC)c(OC)c2)nc2c1c(=O)[nH]c(=O)n2Cc1ccccc1	SIRT5 block 20 (no result: E-selectin induc, PglD inh)
O=C(CCCN=C1NS(=O)(=O)c2ccccc21)OCC(=O)c1ccccc1	none (no result: E-selectin induc)
CCN(CC)S(=O)(=O)c1ccc(N/N=C(\C)c2ccc(OC)cc2O)nc1	none (no result: PglD inh)
COc1ccc(S(=O)(=O)N2CCCC2C(=O)NCC(=O)Nc2cccc(Cl)c2C)cc1 (stereo not drawn)	DENV2 CPE rescue 70 (no result: E-selectin induc)
C[C@H](CO)N1C[C@H](C)[C@H](CN(C)C(=O)Nc2ccccc2)Oc2ccc(NS(C)(=O)=O)cc2C1=O	E-selectin induc 74
CC(C)OC1=CC(=O)OC(c2cccc(Cl)c2)C1 (stereo not drawn)	DENV2 CPE rescue 31 (no result: PglD inh)
COCCN(C[C@H]1[C@H](c2ccccc2)[C@@H](CO)N1C(C)=O)C(=O)c1ccccc1	none
COc1ccccc1C(=O)COC(=O)CCN=C1NS(=O)(=O)c2ccccc21	none (no result: E-selectin induc)
C[C@@H]1CCCCO[C@@H](CN(C)C(=O)Cc2ccccc2)[C@H](C)CN([C@H](C)CO)C(=O)c2cc(NS(=O)(=O)c3cccs3)ccc2O1	DENV2 CPE rescue 61.2
C[C@@H]1CN([C@H](C)CO)C(=O)c2cc(NC(=O)Nc3cccc4ccccc34)ccc2O[C@@H]1CN(C)Cc1ccc2c(c1)OCO2	SIRT5 block 15 (no result: E-selectin induc)
